Assay results from ChEMBL document CHEMBL4038329, “Side-Chain Modified Ergosterol and Stigmasterol Derivatives as Liver X Receptor Agonists” (J Med Chem, 2017).
The source made the active and inactive calls. No cut-off for these calls is given here.

What was measured:
[1] = Agonist activity at LXR in human U937 cells assessed as upregulation of SREBP1c mRNA levels at 10 uM after 6 hrs by qPCR analysis; type: cell-based
Method in brief: (§1)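 U937 cells, 3x10⁶ in 10 ml RPMI with 10% FBS, differentiated with PMA 10 ng/ml for 72 h at 37 °C, then treated with ligand (10 μM) for 6 h. Total RNA was isolated with TRIZOL; 2 µg was reverse-transcribed for 1 h at 42 °C. Transcripts were measured by qPCR. Mean ± SD of three biological samples; ANOVA with Dunnett's test.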

[2] = Agonist activity at LXR in human U937 cells assessed as upregulation of SCD1 mRNA levels at 10 uM after 6 hrs by qPCR analysis relative to control; type: cell-based; conditions: human, 6 h, 10 µM; method in brief: as §1
Homo sapiens [3] = species: Homo sapiens; assay: Agonist activity at LXR in human U937 cells assessed as upregulation of ABCA1 mRNA levels at 10 uM after 6 hrs by qPCR analysis; type: cell-based; method in brief: as §1
[4] = Agonist activity at LXR in human HepG2 cells assessed as upregulation of SCD1 mRNA levels at 10 uM after 6 hrs by qPCR analysis; type: cell-based
Method in brief: (§2)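 HepG2 cells treated with ligand (10 μM). Total RNA was extracted with TRIZOL; 2 µg was reverse-transcribed (1 h, 42 °C). SREBP1c, FASN and SCD1 transcripts were measured by qPCR. Mean ± SD of three biological samples; ANOVA with Dunnett's test.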

[5] = Agonist activity at LXR in human HepG2 cells assessed as upregulation of FASN mRNA levels at 10 uM after 6 hrs by qPCR analysis; type: cell-based; method in brief: as §2
[6] = target: T1, Oxysterols receptor LXR-alpha (Homo sapiens, UniProt Q13133); assay: Activation of GAL4 fused human LXR alpha expressed in HEK293 cells after 24 hrs by luciferase reporter gene assay; type: cell-based
T1 sequence (Q13133 whole entry): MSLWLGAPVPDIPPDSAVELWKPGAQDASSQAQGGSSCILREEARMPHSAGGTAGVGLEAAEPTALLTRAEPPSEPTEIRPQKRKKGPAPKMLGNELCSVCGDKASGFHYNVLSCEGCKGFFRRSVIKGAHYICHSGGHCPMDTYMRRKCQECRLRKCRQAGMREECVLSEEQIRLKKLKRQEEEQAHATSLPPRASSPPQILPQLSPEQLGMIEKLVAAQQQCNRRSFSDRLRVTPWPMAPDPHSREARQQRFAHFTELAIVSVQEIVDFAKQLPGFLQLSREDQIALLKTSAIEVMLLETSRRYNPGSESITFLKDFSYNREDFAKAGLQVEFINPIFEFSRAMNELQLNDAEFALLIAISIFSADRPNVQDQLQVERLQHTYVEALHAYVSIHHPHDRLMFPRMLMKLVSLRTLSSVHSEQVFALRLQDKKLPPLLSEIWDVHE
Method in brief: (§3)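 HEK293 cells (4x10⁴/well), grown in DMEM with 10% FBS at 37 °C under 5% CO₂, transiently co-transfected with pMH100X4-TK-luc, Renilla and the Gal4-LXR-α or Gal4-LXR-β plasmid. Dosing began 6 h after transfection and lasted 24 h, at 32, 16, 8, 4, 2 and 1 μM. Dual luciferase read-out. EC50 came from dose-response curves, averaged over three to five independent experiments, ± SD.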

[7] = Agonist activity at LXR in human U937 cells assessed as upregulation of FASN mRNA levels at 10 uM after 6 hrs by qPCR analysis; type: cell-based; method in brief: as §1
[8] = target: T2, Oxysterols receptor LXR-beta (Homo sapiens, UniProt P55055); assay: Activation of GAL4 fused human LXR beta expressed in HEK293 cells after 24 hrs by luciferase reporter gene assay; type: cell-based; method in brief: as §3
T2 sequence (P55055 whole entry): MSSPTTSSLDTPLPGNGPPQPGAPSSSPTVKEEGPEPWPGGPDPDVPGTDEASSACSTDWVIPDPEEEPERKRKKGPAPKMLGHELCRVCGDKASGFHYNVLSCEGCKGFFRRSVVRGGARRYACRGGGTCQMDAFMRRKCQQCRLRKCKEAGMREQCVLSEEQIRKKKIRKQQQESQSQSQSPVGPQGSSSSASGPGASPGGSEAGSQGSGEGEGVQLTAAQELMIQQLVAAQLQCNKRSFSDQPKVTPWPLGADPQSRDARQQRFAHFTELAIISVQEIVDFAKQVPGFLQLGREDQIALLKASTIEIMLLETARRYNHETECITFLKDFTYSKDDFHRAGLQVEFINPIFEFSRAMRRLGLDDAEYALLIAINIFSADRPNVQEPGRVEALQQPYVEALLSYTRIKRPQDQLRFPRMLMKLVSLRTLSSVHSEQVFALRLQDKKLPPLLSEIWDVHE

[9] = Agonist activity at LXR in human HepG2 cells assessed as upregulation of SREBP1c mRNA levels at 10 uM after 6 hrs by qPCR analysis; type: cell-based; method in brief: as §2
HEK293 = assay: Activation of GAL4 fused human RXR expressed in HEK293 cells at 10 uM after 24 hrs by luciferase reporter gene assay
Homo sapiens [10] = species: Homo sapiens; assay: Agonist activity at LXR in human U937 cells assessed as downregulation of LPS-induced CCL2 mRNA expression at 10 uM after 6 hrs by qPCR analysis; type: cell-based
Method in brief: (§4)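 PMA-differentiated U937 cells (10 ng/ml PMA, 72 h) were given LPS 100 ng/ml together with compound (10 μM) for 6 h. CCL2 and TNFα mRNA were measured by qPCR after TRIZOL RNA extraction and reverse transcription. Three biological samples per group, mean ± SD.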

[11] = target: T3, Peroxisome proliferator-activated receptor gamma (Homo sapiens) (UniProt P37231); assay: Activation of GAL4 fused human PPARgamma expressed in HEK293 cells at 10 uM after 24 hrs by luciferase reporter gene assay
T3 sequence (whole entry): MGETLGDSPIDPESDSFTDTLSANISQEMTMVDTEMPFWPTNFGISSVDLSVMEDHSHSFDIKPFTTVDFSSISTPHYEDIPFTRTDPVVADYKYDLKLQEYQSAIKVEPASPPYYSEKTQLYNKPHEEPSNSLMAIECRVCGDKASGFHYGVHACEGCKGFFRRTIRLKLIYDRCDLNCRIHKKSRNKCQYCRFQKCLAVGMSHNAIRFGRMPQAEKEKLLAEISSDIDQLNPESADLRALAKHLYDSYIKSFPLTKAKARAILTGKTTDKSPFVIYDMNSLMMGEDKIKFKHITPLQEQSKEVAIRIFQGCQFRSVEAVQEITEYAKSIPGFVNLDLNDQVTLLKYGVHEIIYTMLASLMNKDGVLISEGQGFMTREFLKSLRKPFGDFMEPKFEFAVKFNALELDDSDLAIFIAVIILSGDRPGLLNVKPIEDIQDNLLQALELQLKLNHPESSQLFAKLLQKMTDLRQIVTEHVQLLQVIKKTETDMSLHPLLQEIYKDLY

Homo sapiens [12] = species: Homo sapiens; assay: Agonist activity at LXR in human U937 cells assessed as downregulation of LPS-induced TNFalpha mRNA expression at 10 uM after 6 hrs by qPCR analysis; type: cell-based; method in brief: as §4
[13] = target: T4, Nuclear receptor subfamily 1 group I member 2 (Homo sapiens, UniProt O75469); assay: Activation of GAL4 fused human PXR expressed in HEK293 cells at 10 uM by luciferase reporter gene assay; conditions: hek293, 10 µM
T4 sequence (O75469 whole entry): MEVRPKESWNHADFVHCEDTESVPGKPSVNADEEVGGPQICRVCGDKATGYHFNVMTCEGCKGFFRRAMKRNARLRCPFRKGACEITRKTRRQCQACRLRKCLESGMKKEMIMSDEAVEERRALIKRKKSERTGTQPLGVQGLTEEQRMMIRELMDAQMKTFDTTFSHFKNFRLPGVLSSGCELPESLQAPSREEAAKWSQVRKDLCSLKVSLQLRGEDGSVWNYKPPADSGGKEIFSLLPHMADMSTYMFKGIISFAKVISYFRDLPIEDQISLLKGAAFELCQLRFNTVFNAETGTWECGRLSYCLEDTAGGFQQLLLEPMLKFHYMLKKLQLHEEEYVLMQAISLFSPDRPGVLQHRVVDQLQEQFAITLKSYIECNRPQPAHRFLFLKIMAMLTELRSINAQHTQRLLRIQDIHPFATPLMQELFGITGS

[14] = target: T5, Oxysterols receptor LXR-alpha (Homo sapiens) (UniProt Q13133); assay: Activation of GAL4 fused human LXR alpha expressed in HEK293 cells after 24 hrs by luciferase reporter gene assay relative to 22R-HC; type: cell-based
T5 sequence (whole entry): T1 sequence (Q13133 whole entry)
Method in brief: (§5)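 HEK293 cells carrying the Gal4-LXR-α or Gal4-LXR-β chimera plus the pMH100X4-TK-luc and Renilla reporters. Treatment started 6 h post-transfection and ran 24 h. Dual luciferase read-out. Efficacy is given as % of the response to 8 μM 22R-HC, ± SD, from three to five independent experiments.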

[15] = target: T6, Bile acid receptor (Homo sapiens) (UniProt Q96RI1); assay: Activation of GAL4 fused human FXR expressed in HEK293 cells at 10 uM by luciferase reporter gene assay
T6 sequence (whole entry): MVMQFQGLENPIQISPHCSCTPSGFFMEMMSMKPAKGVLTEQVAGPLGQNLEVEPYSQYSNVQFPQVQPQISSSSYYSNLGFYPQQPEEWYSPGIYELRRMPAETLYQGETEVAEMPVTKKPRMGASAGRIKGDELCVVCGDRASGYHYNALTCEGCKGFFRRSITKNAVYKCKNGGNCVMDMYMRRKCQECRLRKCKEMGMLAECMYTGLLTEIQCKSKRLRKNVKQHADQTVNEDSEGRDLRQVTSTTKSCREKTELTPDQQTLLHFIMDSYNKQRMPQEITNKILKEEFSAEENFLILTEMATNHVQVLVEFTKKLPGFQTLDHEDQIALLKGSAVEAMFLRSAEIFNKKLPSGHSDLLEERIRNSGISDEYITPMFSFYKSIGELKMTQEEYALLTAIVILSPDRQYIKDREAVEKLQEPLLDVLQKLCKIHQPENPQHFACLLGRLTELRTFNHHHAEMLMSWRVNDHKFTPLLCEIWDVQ

[16] = target: T7, Oxysterols receptor LXR-beta (Homo sapiens) (UniProt P55055); assay: Activation of GAL4 fused human LXR beta expressed in HEK293 cells after 24 hrs by luciferase reporter gene assay relative to 22R-HC; type: cell-based; method in brief: as §5
T7 sequence (whole entry): T2 sequence (P55055 whole entry)

Compound	Activity [1]	Activity [2]	Activity (Homo sapiens [3])	Activity [4]	Activity [5]	EC50 [6]	Activity [7]	EC50 [8]	Activity [9]	Activity (HEK293)	Activity (Homo sapiens [10])	Activity [11]	Activity (Homo sapiens [12])	Activity [13]	Efficacy [14]	Activity [15]	Efficacy [16]
CC(C)[C@@H](C)C[C@@H](O)[C@@H](C)[C@H]1CC[C@H]2C3=CC=C4C[C@@H](O)CC[C@]4(C)[C@H]3CC[C@]12C	Not Active	Not Active	Active	Not Active	Not Active	Not Active	Not Active	Not Active	Not Active								
CC(C)[C@@H](C)[C@@H](O)C[C@@H](C)[C@H]1CC[C@H]2C3=CC=C4C[C@@H](O)CC[C@]4(C)[C@H]3CC[C@]12C	Not Active	Not Active	Active	Not Active	Not Active		Not Active	Not Active	Not Active	inactive	Active	inactive	Active	Active	159%		
CC[C@H](C[C@@H](O)[C@@H](C)[C@H]1CC[C@H]2[C@@H]3CC=C4C[C@@H](O)CC[C@]4(C)[C@H]3CC[C@]12C)C(C)C	Not Active	Not Active	Active	Not Active	Not Active		Not Active		Not Active	inactive		inactive				Active	
CC(C)[C@@H](C)[C@H]1O[C@@H]1[C@@H](C)[C@H]1CC[C@H]2C3=CC=C4C[C@@H](O)CC[C@]4(C)[C@H]3CC[C@]12C	Not Active	Not Active		Not Active	Not Active		Not Active		Not Active	inactive		inactive		Active	93.2%		30.4%
CC[C@@H](C(C)C)[C@@H](O)C[C@@H](C)[C@H]1CC[C@H]2[C@@H]3CC=C4C[C@@H](O)CC[C@]4(C)[C@H]3CC[C@]12C	Not Active	Not Active	Active	Not Active	Not Active	Not Active	Not Active	Not Active	Not Active								
CC(C)[C@@H](C)C[C@H](O)[C@@H](C)[C@H]1CC[C@H]2C3=CC=C4C[C@@H](O)CC[C@]4(C)[C@H]3CC[C@]12C	Not Active	Not Active	Active	Not Active	Not Active		Not Active		Not Active	inactive	Active	inactive		Active			
CC[C@H](C[C@H](O)[C@@H](C)[C@H]1CC[C@H]2[C@@H]3CC=C4C[C@@H](O)CC[C@]4(C)[C@H]3CC[C@]12C)C(C)C	Not Active	Not Active		Not Active	Not Active	Not Active	Not Active	Not Active	Not Active								
